Screens from PubChem.
TRPC4 inh – inhibitors of mouse TRPC4 channel, primary screen, Fluo4 calcium, HEK293 TRPC4beta/mu-opioid cells; Short transient receptor potential channel 4 (Mus musculus), Q9QUQ5; DAMGO-evoked Fluo4 calcium flux; hits give low values; B-score at 10 µM; 0.39% of 300,000 active; AID 2247, 2010;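 active = B-score over 3 SD under the library average, no early fluorescence shift, positive overall ratio signal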
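Assay system: HEK293 cells with stable TRPC4beta plus mu-opioid receptor expression; Probe or stimulus: DAMGO in two steps, submaximal then maximal; Dosing: single-point compound dosing; Measured by: Fluo4 calcium-dye fluorescence, kinetic read; Read-out basis: B score from integrated Fluo4 fluorescence ratio.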
TRPC6 inhibitor – mouse TRPC6 channel inhibitors, primary screen, cell-based, HEK293, membrane potential dye. Short transient receptor potential channel 6 (Mus musculus), Q61143. ACh-evoked depolarization; hits give low values. B-score at 10 µM. 1.1% of 310,000 active;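 active = B-score under library mean minus 3 SD, initial fluorescence not abnormally high, positive integrated signal ratio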;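 note: B-score derived from integrated fluorescence ratio over the kinetic read; more negative B-score means stronger inhibition of depolarization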
TRPC4 potent – positive allosteric modulators of TRPC4, primary screen, cell-based, mouse TRPC4beta, HEK293 mu-opioid, Fluo-4 calcium | Short transient receptor potential channel 4 (Mus musculus), Q9QUQ5 | 0.42% of 310,000 active | B-score at 10 µM | AID 2227, 2009 | DAMGO EC20, Fluo-4 Ca2+ flux; hits give high values;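 active = B-score of calcium response area above 5 SD of library B-scores, with initial fluorescence ratio within 5 SD of library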;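 note: B-score of integrated fluorescence ratio over time as area under calcium response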
TRPC4 agonist – activators of mouse TRPC4 channel, primary screen, Fluo4 calcium, HEK293 TRPC4beta/mu-opioid cells | Fluo4 calcium fluorescence; hits give high values | B-score at 10 µM | 0.49% of 310,000 active;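 active = B-score above 5 SD of library B-scores, and initial fluorescence ratio not above library mean plus 5 SD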;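 note: positive B-score marks a calcium rise read as TRPC4 activation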
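Test system: HEK293 cells stably co-expressing mouse TRPC4beta and mu-opioid receptor | Schedule: Fluo4 dye loading 45 min at room temperature, 110 s recording | Measured by: Kinetic Fluo4 calcium fluorescence, 5 s baseline at 1 Hz | Evaluation: B score of integrated ratio | Controls: Buffer (low) and maximal DAMGO (high)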
Kir21 block – inhibitors of mouse Kir2.1 inward-rectifier potassium channel; Inward rectifier potassium channel 2 (Mus musculus), P35561; HEK293-Kir2.1, FluxOR thallium flux fluorescence; hits give low values; B-score at 10 µM; 0.85% of 310,000 active; AID 1672, 2009;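 active = fluorescence ratio B-score at or below minus 3 SD of library scores, with starting-brightness B-score within 2 SD, cut at about -4.2 in these data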;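 note: channel flux triggered by added potassium and thallium sulfate stimulus; B-score of peak minus minimum fluorescence over baseline after thallium stimulus; more negative B-score means stronger Kir2.1 block with less thallium influx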
Target sequence (P35561 whole entry, looked up): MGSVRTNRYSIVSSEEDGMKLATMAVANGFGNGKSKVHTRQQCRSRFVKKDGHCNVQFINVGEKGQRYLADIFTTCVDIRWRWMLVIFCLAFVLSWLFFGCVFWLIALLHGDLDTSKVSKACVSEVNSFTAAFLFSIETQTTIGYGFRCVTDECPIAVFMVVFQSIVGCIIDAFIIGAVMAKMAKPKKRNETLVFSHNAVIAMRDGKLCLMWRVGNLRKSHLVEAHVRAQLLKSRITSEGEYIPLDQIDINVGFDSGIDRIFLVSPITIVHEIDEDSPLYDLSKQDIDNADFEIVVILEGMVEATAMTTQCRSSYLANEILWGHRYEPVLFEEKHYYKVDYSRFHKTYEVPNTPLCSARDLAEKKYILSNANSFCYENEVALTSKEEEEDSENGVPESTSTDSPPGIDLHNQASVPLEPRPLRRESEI
TRPC6 act – mouse TRPC6 channel activators, primary screen, cell-based, HEK293, membrane potential dye; Short transient receptor potential channel 6 (Mus musculus), Q61143; HEK293-TRPC6 membrane potential dye fluorescence; hits give high values; B-score at 10 µM; 0.13% of 310,000 active; AID 2550, 2010;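 active = B-score of the integrated fluorescence ratio above library mean plus 3 SD, and starting fluorescence ratio within library mean plus 5 SD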;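 note: higher score means more depolarization so channel activation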
* hit, by the source's call. Rows were chosen to be rich in hits. Some 2.9% of all compounds tested hit in one or more screens of this group.

What do the screens show for `Cc1ccc(S(=O)(=O)N2CCC(C(=O)NCc3ccncc3)CC2)cc1`?
TRPC4 inh: inactive; TRPC6 inhibitor: inactive; TRPC4 potent: inactive; TRPC4 agonist: inactive; Kir21 block: 1.1; TRPC6 act: inactive

Results for COCCSc1ccccc1C(=O)N1CCC(Cc2ccccc2)CC1 ?
TRPC4 inh: -7*; TRPC6 inhibitor: inactive; TRPC4 potent: inactive; TRPC4 agonist: 44*; Kir21 block: -2.5; TRPC6 act: inactive

Results for C/C(=N\NC(=O)c1ccc(N2CCCC2=O)cc1)c1ccncc1 ?
TRPC4 inh: inactive; TRPC6 inhibitor: inactive; TRPC4 potent: inactive; TRPC4 agonist: inactive; Kir21 block: -0.92; TRPC6 act: inactive

Results for Cc1cccc2sc(N(CCCN(C)C)C(=O)c3cc4ccccc4oc3=O)nc12 ?
TRPC4 inh: inactive; TRPC6 inhibitor: inactive; TRPC4 potent: inactive; TRPC4 agonist: inactive; Kir21 block: -3.6; TRPC6 act: inactive

Results for O=C(c1ccc(F)cc1)N1CCC(C(=O)N2CCN(S(=O)(=O)c3cccc([N+](=O)[O-])c3)CC2)CC1 ?
TRPC4 inh: inactive; TRPC6 inhibitor: inactive; TRPC4 potent: inactive; TRPC4 agonist: inactive; Kir21 block: -0.37; TRPC6 act: inactive

Results for Clc1ccc(OCCN2CCOCC2)cc1Cl ?
TRPC4 inh: inactive; TRPC6 inhibitor: inactive; TRPC4 potent: inactive; TRPC4 agonist: inactive; Kir21 block: 0.33; TRPC6 act: inactive

What do the screens show for `O=C(NNC(=S)Nc1ccccc1)c1cccs1`?
TRPC4 inh: inactive; TRPC6 inhibitor: inactive; TRPC4 potent: inactive; TRPC4 agonist: inactive; Kir21 block: 0.8; TRPC6 act: inactive

Results for CC#CC(=O)N1CCC(C(=O)Nc2ccc(Oc3ccccc3)nc2)CC1 ?
TRPC4 inh: inactive; TRPC6 inhibitor: inactive; TRPC4 potent: inactive; TRPC4 agonist: inactive; Kir21 block: -0.47; TRPC6 act: inactive

Results for C=CCc1cc(Cl)ccc1OCCCn1ccnc1 ?
TRPC4 inh: inactive; TRPC6 inhibitor: inactive; TRPC4 potent: 19*; TRPC4 agonist: inactive; Kir21 block: -1.4; TRPC6 act: inactive

Results for CN(C(=O)Cn1cc(C(F)(F)F)ccc1=O)c1c(N)n(Cc2ccccc2)c(=O)[nH]c1=O ?
TRPC4 inh: inactive; TRPC6 inhibitor: inactive; TRPC4 potent: inactive; TRPC4 agonist: inactive; Kir21 block: -0.4; TRPC6 act: inactive

Results for CC(C)n1c(=N)c(C(=O)NCCc2ccccc2)cc2c(=O)n3ccccc3nc21 ?
TRPC4 inh: inactive; TRPC6 inhibitor: -10*; TRPC4 potent: inactive; TRPC4 agonist: inactive; Kir21 block: 0.45; TRPC6 act: inactive

How did CCCc1c(-c2ccc(O)cc2)nn(-c2ccc(O)cc2)c1-c1ccc(O)cc1 do in these assays?
TRPC4 inh: inactive; TRPC6 inhibitor: inactive; TRPC4 potent: 27*; TRPC4 agonist: inactive; Kir21 block: -1.8; TRPC6 act: inactive

How did CC(C)COCC(CN(Cc1ccccc1)c1ccccc1)N1CCCC1 (stereo unspecified) do in these assays?
TRPC4 inh: inactive; TRPC6 inhibitor: inactive; TRPC4 potent: inactive; TRPC4 agonist: inactive; Kir21 block: -6.3*; TRPC6 act: inactive

What do the screens show for `c1ccc(CCNCCCOc2cccc3ccccc23)cc1`?
TRPC4 inh: inactive; TRPC6 inhibitor: inactive; TRPC4 potent: inactive; TRPC4 agonist: 66*; Kir21 block: -16*; TRPC6 act: inactive

What do the screens show for `COc1nc(N=C(N)N)nc2ccc(C)cc12`?
TRPC4 inh: -5*; TRPC6 inhibitor: inactive; TRPC4 potent: inactive; TRPC4 agonist: inactive; Kir21 block: -0.06; TRPC6 act: inactive

How did Cc1ccc(C)c(-c2ccc(=O)n(Cc3ccc(F)cc3Cl)n2)c1 do in these assays?
TRPC4 inh: inactive; TRPC6 inhibitor: inactive; TRPC4 potent: 13*; TRPC4 agonist: inactive; Kir21 block: -2.8; TRPC6 act: inactive
